Records with an inconclusive call do not appear.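 Rule for the calls, unless noted: active = viability increase at or above a cutoff of the median across tested compounds plus 3 SD (cut at about 8.5% in these data, passing the limit was not always enough); inconclusive = some gains above the cutoff, reason not given; inactive = the rest.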
How the values were obtained:
[1] = S. cerevisiae growth inhibition in permissive medium (OD615), pilot counter-assay for S. cerevisiae lifespan shortening project, permissive growth control (AID 705;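 active = growth inhibition above 25% in both replicates, a cutoff set 3 SD above the mean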); details: OD615, 24 h, at 10 µM, active compounds read high
In short: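 Material: engineered DeaD yeast; compound dosing: one dose 10 µM, DMSO 0.25% final; measure: yeast growth inhibition indicated by reduced 24 h OD615; detection: OD615 turbidity read; incubation: cells pre-grown 4 h, then 24 h compound exposure, 30 °C humidified; medium: permissive synthetic complete medium with raffinose and galactose carbon sources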

[2] = S. cerevisiae growth inhibition in restrictive medium, OD615, pilot screen, restrictive growth control, yeast lifespan reduction project (AID 706;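 active = growth inhibition above a set limit, 3 SD over mean compound inhibition, in both replicates, cut at about 43% in these data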;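 note: modified DeaD lifespan yeast strain shifted to restrictive glucose medium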); details: OD615, 48 h, at 10 µM, active compounds read high
In short: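 material = engineered S. cerevisiae DeaD strain | medium = glucose-based CSMM-D restrictive medium | times = 4 h pre-incubation, 48 h exposure at 30 °C | technique = OD615 absorbance reading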

[3] = doxorubicin toxicity protection in MRP-1 cells – H69AR cells, CellTiter-Glo, duplicate, MRP-1 activator project, pilot screen (AID 807); details: H69AR viability with doxorubicin, CellTiter-Glo luminescence; at 10 µM; active compounds read high;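 note: compound pretreatment 18-22 h then 72 h combined with doxorubicin; 0% = doxorubicin alone and 100% = vehicle without doxorubicin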
[4] = viability of HCT116 without oncogenic beta-catenin – human colon tumor cells, pilot screen (AID 823;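 active = cell viability at or below a set limit in both duplicate runs, the limit being the all-compound median minus 4 SD, cut at about 23% in these data, passing the limit was not always enough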;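 note: 0% = wells killed by 20 µM Hyamine and 100% = untreated DMSO cell wells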); details: HCT116 beta-catenin knockout viability, CellTiter-Glo, 60 h; at 10 µM; active compounds read low
[5] = viability of PTEN-null HCT116 cells – cell-based, HCT116 clonal line, CellTiter-Glo, pilot screen (AID 824;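 active = viability at or below 27.92% in each of two runs, the all-compound median minus 4 SD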;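 note: 0% = 20 µM Hyamine control and 100% = vehicle cell control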); details: HCT116 PTEN-deleted viability, 60 h, at 10 µM, active compounds read low
[6] = RAM pathway blockade in budding yeast – dse1pr::URA3 reporter, 5-FOA selection, pilot screen (AID 869;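 active = inhibition over a set limit, the all-compound mean plus 3 SD, in both replicate runs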;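 note: 0% = DMSO wells with no growth and 100% = 10 µM 1-NA-PP1 with full growth; RAM network block rescues cells from 5-FOA so hits raise OD615 growth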); details: S. cerevisiae dse1pr::URA3 5-FOA growth, OD615, 2 d; at 10 µM; active compounds read high; strain carries analog-sensitive mutant Cbk1 kinase
[7] = RAM signaling pathway blockade in yeast – S. cerevisiae, Pdr1DBD-CYC8 efflux-inhibited sensitized strain, primary screen (AID 1298;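 active = RAM network inhibition above 8.4% in each of two replicates, 3 SD over the compound average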;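 note: 0% = DMSO untreated cells without growth and 100% = 10 µM 1-NA-PP1 full growth; higher means more yeast growth rescued from 5-FOA killing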); details: S. cerevisiae cbk1-as DSE1-URA3 strain, 5-FOA growth OD615, 2 d; at 50 µM; active compounds read high

COc1cccc(CNC(=O)c2cc3ccccn3n2)c1
inactive: growth inhibition [1] -1.27% | growth inhibition [2] -6.35% | viability increase [3] -2.27% | viability [4] 106% | viability [5] 96.8% | inhibition [6] 1.33% | RAM network inhibition [7] -0.11%

O=NC1=C(c2c(O)[nH]c3ccccc23)CCCC1
inactive: growth inhibition [1] -3.26% | growth inhibition [2] -12% | viability increase [3] -5.46% | viability [4] 91% | viability [5] 93.9% | inhibition [6] 1.6% | RAM network inhibition [7] 4.71%

Cc1ccccc1N1C(=O)c2sc3nc4c(c(=O)n3c2C1=O)CCC4
inactive: growth inhibition [1] 4.62% | growth inhibition [2] 25.2% | viability increase [3] -4.72% | viability [4] 97% | viability [5] 96.8% | inhibition [6] 1.5% | RAM network inhibition [7] 2.56%

O=C(CSc1nc2c(cnn2-c2ccc(F)cc2)c(=O)[nH]1)N1CCCCCC1
inactive: growth inhibition [1] -3.72% | growth inhibition [2] -9.65% | viability increase [3] -3.34% | viability [4] 94.2% | viability [5] 93% | inhibition [6] 1.53% | RAM network inhibition [7] -0.11%

O=C(NCCN1CCCC1)c1ccc(CS(=O)(=O)c2c(Cl)cccc2Cl)o1
inactive: growth inhibition [1] -6.75% | growth inhibition [2] -20.8% | viability increase [3] -0.97% | viability [4] 106% | viability [5] 102% | inhibition [6] 1.5% | RAM network inhibition [7] 2.61%

CC(=O)Nc1ccc(S(=O)(=O)Nc2nc3ccccc3nc2Sc2nncn2C)cc1
inactive: growth inhibition [1] 1.94% | growth inhibition [2] 11.7% | viability increase [3] -2.89% | viability [4] 98.1% | viability [5] 98.1% | inhibition [6] 1.86% | RAM network inhibition [7] 2.12%

C=CCn1c(=O)c(C(=O)Nc2ccccc2OC)c(O)c2ccccc21
inactive: growth inhibition [1] 1.44% | growth inhibition [2] -2.46% | viability increase [3] -2.69% | viability [4] 104% | viability [5] 90.1% | inhibition [6] 2.31% | RAM network inhibition [7] 1.39%

CCCOc1ccc(N2C(=O)CC(N3CCC(O)(c4cccc(C(F)(F)F)c4)CC3)C2=O)cc1 (stereo not given)
inactive: growth inhibition [1] 1.01% | growth inhibition [2] -0.55% | viability increase [3] 2.49% | viability [4] 101% | viability [5] 103% | inhibition [6] 2.71% | RAM network inhibition [7] 5.62%

Cc1cc(C)n(C(=O)CCN2C(=O)c3ccccc3C2=O)n1
inactive: growth inhibition [1] -14.3% | growth inhibition [2] 5.39% | viability increase [3] 2% | viability [4] 94.9% | viability [5] 103% | inhibition [6] -0.64% | RAM network inhibition [7] -0.15%

CCC(C)C1C(C#N)=C(N)OC2=C1C(=O)CC(C)(C)C2 (stereo not given)
inactive: growth inhibition [1] -10.1% | growth inhibition [2] -15.1% | viability increase [3] -3.48% | viability [4] 103% | viability [5] 86.5% | inhibition [6] 1.31% | RAM network inhibition [7] 6.21%

COc1ccc(N2C(=O)CC(c3ccc(OC(C)C)cc3)C2=O)cc1 (stereo not given)
inactive: growth inhibition [1] -5.08% | growth inhibition [2] -8.6% | viability increase [3] 1.46% | viability [4] 97.9% | viability [5] 104% | inhibition [6] 1.39% | RAM network inhibition [7] 3.45%

O=C(NCc1ccco1)N1c2ccccc2Sc2ccccc21
inactive: growth inhibition [1] -12.9% | growth inhibition [2] -8.64% | viability increase [3] -4.68% | viability [4] 88% | viability [5] 91.6% | inhibition [6] 0.805% | RAM network inhibition [7] 4.32%

O=C1CC(NCc2ccc3c(c2)OCO3)C(=O)N1CCc1ccccc1 (stereo not given)
inactive: growth inhibition [1] -16% | growth inhibition [2] -11.1% | viability increase [3] -2.06% | viability [4] 102% | viability [5] 104% | inhibition [6] 1.88% | RAM network inhibition [7] 0.51%

C=CCSC1=C(C#N)C(c2ccc(C(C)C)cc2)CC(=O)N1 (stereo not given)
inactive: growth inhibition [1] -11.6% | growth inhibition [2] 8.41% | viability increase [3] -1.41% | viability [4] 92.2% | viability [5] 96.3% | inhibition [6] 0.04% | RAM network inhibition [7] 5.66%

CN(C)S(=O)(=O)c1ccc(C(=O)OCCCN=C2NS(=O)(=O)c3ccccc32)cc1
inactive: growth inhibition [1] -13% | growth inhibition [2] -15.2% | viability increase [3] 0.05% | viability [4] 109% | viability [5] 102% | inhibition [6] 0.955% | RAM network inhibition [7] 2.94%

C=CCn1c(=O)c2c(nc3n2CC(C)CN3c2cccc(OC)c2)n(C)c1=O (stereo not given)
inactive: growth inhibition [1] -16.1% | growth inhibition [2] -8.79% | viability increase [3] -3.27% | viability [4] 97.7% | viability [5] 98.8% | inhibition [6] 1.56% | RAM network inhibition [7] 5.52%

COc1cc(NC(=O)C2CCCN2S(=O)(=O)c2ccc3c(c2)CCC(=O)N3)cc(OC)c1 (stereo not given)
inactive: growth inhibition [1] -15.3% | growth inhibition [2] -5.1% | viability increase [3] -1.09% | viability [4] 97.7% | viability [5] 105% | inhibition [6] 1.09% | RAM network inhibition [7] 1.33%

O=C(c1cc2ccccn2n1)N1CCN(Cc2ccccc2)CC1
inactive: growth inhibition [1] 1.21% | growth inhibition [2] 7.58% | viability increase [3] -0.74% | viability [4] 104% | viability [5] 87.7% | inhibition [6] 0.99% | RAM network inhibition [7] 2.76%

O=S(=O)(c1ccc(OCc2nc3ccccc3s2)c(Cl)c1)N1CCOCC1
inactive: growth inhibition [1] -7% | growth inhibition [2] 9.42% | viability increase [3] -0.83% | viability [4] 91.5% | viability [5] 88.6% | inhibition [6] 1.26% | RAM network inhibition [7] -0.57%

O=C(Nc1nc2c(s1)COc1ccccc1-2)c1cccs1
inactive: growth inhibition [1] 0.91% | growth inhibition [2] -0.5% | viability increase [3] -4.13% | viability [4] 72.2% | viability [5] 71% | inhibition [6] 1.43% | RAM network inhibition [7] 3.54%

O=C(CN1CCN(Cc2ccc(F)cc2)C1=O)NCc1cccs1
inactive: growth inhibition [1] -6.23% | growth inhibition [2] -1.7% | viability increase [3] 1.33% | viability [4] 99.5% | viability [5] 94.1% | inhibition [6] 0.97% | RAM network inhibition [7] 2.12%

CN(CP(=O)(O)C(O)c1ccccc1)S(C)(=O)=O (stereo not given)
inactive: growth inhibition [1] -4.82% | growth inhibition [2] -6.66% | viability increase [3] 0.16% | viability [4] 94.2% | viability [5] 93.4% | inhibition [6] 1.1% | RAM network inhibition [7] 1.86%

CCN1C(=O)c2ccccc2S(=O)c2ccc(C(=O)NCc3ccccn3)cc21 (stereo not given)
inactive: growth inhibition [1] -1.77% | growth inhibition [2] -3.51% | viability increase [3] -0.87% | viability [4] 105% | viability [5] 95.7% | inhibition [6] 1.95% | RAM network inhibition [7] -2.39%

COC(=O)NCc1ccc(Cl)c(Cl)c1
inactive: growth inhibition [1] 0.76% | growth inhibition [2] -7.57% | viability increase [3] -1.07% | viability [4] 85.4% | viability [5] 88.6% | inhibition [6] 0.09% | RAM network inhibition [7] 4.44%

O=C(O)CCCC(=O)Nc1c(F)c(F)c(F)c(F)c1F
inactive: growth inhibition [1] -5.5% | growth inhibition [2] -6.27% | viability increase [3] -1.85% | viability [4] 90.4% | viability [5] 94.4% | inhibition [6] 0.175% | RAM network inhibition [7] -0.87%

Cc1cccc(-n2ncc3c(NCCc4ccc(S(N)(=O)=O)cc4)ncnc32)c1
inactive: growth inhibition [1] 2.13% | growth inhibition [2] 1.53% | viability increase [3] -2.67% | viability [4] 88.8% | viability [5] 82% | inhibition [6] 1.27% | RAM network inhibition [7] 4.84%

Cc1cc(C)nc(SCC(=O)OCN2C(=O)c3ccccc3C2=O)n1
inactive: growth inhibition [1] -19.7% | growth inhibition [2] -18.3% | viability increase [3] -1.63% | viability [4] 91.6% | viability [5] 91.6% | inhibition [6] 0.15% | RAM network inhibition [7] 3.15%

Cc1ccc(C2N(c3ccc(F)cc3)C(=O)C3CCCN32)cc1 (stereo not given)
inactive: growth inhibition [1] -0.945% | growth inhibition [2] -4.53% | viability increase [3] -1.55% | viability [4] 89.4% | viability [5] 97.3% | inhibition [6] 2.21% | RAM network inhibition [7] 4.87%

OCc1cn(-c2ccccc2)nc1-c1ccc(-c2nn(-c3ccccc3)cc2CO)cc1
inactive: growth inhibition [1] 3.83% | growth inhibition [2] -4.29% | viability increase [3] -4.72% | viability [4] 102% | viability [5] 95.1% | inhibition [6] 1.8% | RAM network inhibition [7] 5.84%

Cn1cc(S(=O)(=O)N2CCN(Cc3ccccc3)CC2)c(=O)n(C)c1=O
inactive: growth inhibition [1] -11.9% | growth inhibition [2] -10.5% | viability increase [3] -0.5% | viability [4] 95.2% | viability [5] 95.5% | inhibition [6] 0.755% | RAM network inhibition [7] -0.22%

O=c1c2cnn(-c3ccccc3)c2ncn1Cc1cccc(Cl)c1
inactive: growth inhibition [1] 2.21% | growth inhibition [2] 2.59% | viability increase [3] 3.21% | viability [4] 102% | viability [5] 91.7% | inhibition [6] 3.21% | RAM network inhibition [7] 6.55%

COc1cc(OC)cc(C(=O)Nc2cccc(NC(C)=O)c2)c1
inactive: growth inhibition [1] -2.19% | growth inhibition [2] -3.84% | viability increase [3] -2.31% | viability [4] 111% | viability [5] 108% | inhibition [6] 2.15% | RAM network inhibition [7] 2.04%

CN(C)C(=O)Nc1cnc2ccccc2c1
inactive: growth inhibition [1] 0.64% | growth inhibition [2] -11.9% | viability increase [3] -0.11% | viability [4] 104% | viability [5] 99.3% | inhibition [6] 1.16% | RAM network inhibition [7] 1.97%

C=CCn1c(SCC(=O)N2CCN(c3ccc(F)cc3)CC2)nnc1-c1ccco1
inactive: growth inhibition [1] 3.6% | growth inhibition [2] 1.48% | viability increase [3] -2.41% | viability [4] 60.7% | viability [5] 73.1% | inhibition [6] 1.71% | RAM network inhibition [7] 11.3%

O=C(NCC1COc2ccccc2O1)C1CCCN(S(=O)(=O)c2cccc3cccnc23)C1 (stereo not given)
inactive: growth inhibition [1] -2.58% | growth inhibition [2] -19.5% | viability increase [3] 0.43% | viability [4] 71.8% | viability [5] 72.9% | inhibition [6] 2.7% | RAM network inhibition [7] 3.24%

From PubChem BioAssay
